Experimental data pooled from the literature.
Target: Insulin receptor-related protein (INSRR, Homo sapiens, UniProt P14616)

With `O=c1[nH]c2ccccc2n1C1CCN(Cc2ccc(-c3[nH]c4cc5ncnc5cc4nc3-c3ccccc3)cc2)CC1` the remaining signal was 101% (cell-free assay; 0.5 µM).
For `C#Cc1n[nH]c2c(-c3cn(C(C)c4ccccn4)c(=O)[nH]c3=O)cc(F)cc12` (centres unmarked), the inhibition was 0.7% (enzyme activity; inhibitor; 1 µM).
`COc1cc(Nc2ncc(F)c(Nc3ccc4c(n3)NC(=O)C(C)(C)O4)n2)cc(OC)c1OC` gave an inhibition of 53% (binding; competition with immobilised ligand; 10 µM).
`Nc1ncc(-c2nc(N3CCOCC3)nc(N3CCOCC3)n2)c(C(F)F)n1` has a remaining binding of 80% (binding; competition with immobilised ligand; 10 µM).
`Cc1nn(C)cc1-c1nc2c(N3CCN(Cc4ccc(Cl)cc4)CC3)c(Cl)cnc2[nH]1` has a remaining binding of 100% (binding; competition with immobilised ligand; 1 µM).
For `Cn1cc(-c2cc(F)cc(N3CCn4c(cc5c4CCCC5)C3=O)c2CO)cc(Nc2ccc(N3CCN(C4COC4)CC3)cn2)c1=O`, the inhibition was 15% (enzyme activity; inhibitor; 0.1 µM).
`COc1ncccc1-c1cnn2ccc(N3CCN(C(=O)OC(C)C)CC3)nc12` gave a remaining binding of 96% (binding; competition with immobilised ligand; 1 µM).
The inhibition of `Cn1cc(-c2cccc(N3CCc4c(sc5c4CC(C)(C)C5)C3=O)c2CO)cc(Nc2ccncn2)c1=O` is reported as 2% (enzyme activity; inhibitor; 1 µM).
With `C#Cc1n[nH]c2c(-c3cn([C@@H](C)c4ccccc4)c(=O)[nH]c3=O)cc(F)cc12` the inhibition was 6.9% (enzyme activity; inhibitor; 0.1 µM).
The remaining activity of `CC(C)(C)c1cc(C=C(C#N)C#N)cc(Br)c1O` is reported as 103% (enzyme activity; inhibitor; 0.5 µM).
`Cn1cncc1[C@](O)(COc1ccc(C#N)cc1-c1ccc(OC(F)(F)F)cc1)c1ccc(C#N)cc1` gave a remaining binding of 93% (cell-free assay; competition with immobilised ligand; 1 µM).
